Measurements published in publication PMC8277203 (The Journal of Clinical Endocrinology and Metabolism, 2021).

How the values were obtained:
Type in all cases: in vivo, human
[1] = test system: patients with postbariatric hypoglycemia (PBH); test: Mixed-meal tolerance testing; conditions: for GLP-1, AUC(0–180), mean value (SD) / Glucagon, AUC(0–180), mean value (SD) / Glucose, AUC(0–180), mean value (SD) / GLP-1, fasting, mean value (SD) / GLP-1, peak, mean value (SD) / Glucagon, fasting, mean value (SD) / Glucagon, peak, mean value (SD) / Glucose, AUC(peak:nadir), mean value (SD) / Glucose, fasting, mean value (SD) / Glucose, peak, mean value (SD) / Insulin, fasting, mean value (SD) / Glucose, nadir (primary endpoint), mean value (SD) / Insulin, peak (secondary endpoint), mean value (SD): 14 days, N = 17; for GLP-1, AUC(0–180), mean value (SD) / Glucagon, AUC(0–180), mean value (SD) / Glucose, AUC(0–180), mean value (SD): 0 to 180 minutes; for Glucose, nadir (primary endpoint), mean value (SD): postprandial plasma, within 3 hours of MMTT; for Insulin, peak (secondary endpoint), mean value (SD): postprandial; for Participants requiring rescue during MMTT: vs 47% with placebo
In short: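 Crossover design: 18 female patients got SC placebo for 14 days, then the test compound at 30 mg every 12 h and 60 mg each morning for 14 days each, in random order. After an overnight fast, each period ended with a 180-min MMTT: 64 g carbohydrate drink over 10 min. Plasma glucose, insulin, C-peptide, GLP-1 and glucagon were sampled every 15 min. Rescue was IV dextrose (point-of-care glucose ≤50 mg/dL with neuroglycopenic symptoms, or ≤40 mg/dL).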

[2] = test system: patients with postbariatric hypoglycemia (PBH); test: Outpatient hypoglycemia captured by SMBG/eDiary; conditions: for Rate of Level 2 hypoglycemia, mean value (SD): SMBG <54 mg/dL; for Rate of Level 2 hypoglycemia, mean value (SD) / Rate of Level 1 hypoglycemia, mean value (SD): episodes normalized to 14 days, N = 17; for Rate of Level 1 hypoglycemia, mean value (SD): SMBG <70 mg/dL
In short: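 Outpatients logged each hypoglycaemic episode in an eDiary, using a glucometer (SMBG) over each 14-day period. Entries were symptoms, lowest SMBG, treatment, need for assistance, and postprandial or not. Levels were defined as Level 1 SMBG <70 mg/dL, Level 2 <54 mg/dL, and Level 3 needing another person's assistance. Rate was distinct episodes divided by days, normalised to 14 days. Placebo-adjusted LS means came from a mixed-effect model.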

[3] = test system: patients with postbariatric hypoglycemia (PBH); test: Outpatient blinded continuous glucose monitoring; conditions: for No. events <54 mg/dL 8 AM-12 AM, mean value (SD) / No. events <54 mg/dL 12 AM-8 AM, mean value (SD): CGM, sustained at least 15 minutes, normalized to 14 days; for No. events <54 mg/dL 8 AM-12 AM, mean value (SD) / No. events <54 mg/dL 12 AM-8 AM, mean value (SD) / % Time <54 mg/dL 8 AM-12 AM, mean value (SD) / % Time >250 mg/dL 24 hours, mean value (SD): N = 17; for % Time <54 mg/dL 8 AM-12 AM, mean value (SD) / % Time >250 mg/dL 24 hours, mean value (SD): percentage of CGM values
In short: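 Blinded CGM was worn at home through three 14-day periods (placebo, then SC test compound 30 mg twice daily or 60 mg once daily), with two injections daily for blinding. Read-outs were % CGM values <54 mg/dL (8 am–12 am or 12 am–8 am) or >250 mg/dL, normalised to 14 days. LS means were placebo-adjusted by mixed-effect model (treatment, sequence, period fixed; subject within sequence random).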

[4] = Plasma avexitide pharmacokinetics at end of each 14-day treatment period
In short: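 Plasma for drug concentration was drawn at the end of each 14-day SC regimen (30 mg every 12 h; 60 mg each morning) on days 29 and 43. Sampling times were −90, 0, 60, 180 and 330 min […], with the trough taken immediately before the −90 min dose. C0, Cmax and AUC0-t were summarised descriptively.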

[5] = test system: patients with postbariatric hypoglycemia (PBH); test: Safety: treatment-emergent adverse events, laboratory and physical findings
[6] = avexitide 30 mg twice daily SC, MMTT
[7] = avexitide 30 mg twice daily, MMTT
[8] = avexitide 60 mg once daily SC, MMTT
[9] = avexitide 60 mg once daily, MMTT
[10] = plasma, end of each 14-day treatment period, SC

Evidence of systemic plasma exposure ([4]; both dosing regimens): observed in all patients | Mean (AUC0-t) exposure, higher for 60 mg once daily than 30 mg twice daily [4, 10]: 40% | Peak (Cmax) exposure, higher for 60 mg once daily than 30 mg twice daily [4, 10]: 72%
Substance: exendin (9-39) [Avexitide]
Fewer participants requiring rescue during MMTT compared with placebo ([1]; avexitide 30 mg twice daily): 50% | GLP-1, AUC(0–180), mean value (SD) [1, 6]: 330.8 (140.5) h×mg/dL | Glucagon, AUC(0–180), mean value (SD) [1, 6]: 466.7 (131.2) h × mg/dL | Glucose, AUC(0–180), mean value (SD) [1, 6]: 320.0 (89.5) h × mg/dL | GLP-1, fasting, mean value (SD) [1, 6]: 12.7 (3.4) pg/mL | GLP-1, peak, mean value (SD) [1, 6]: 413.3 (193.6) pg/mL | Glucagon, fasting, mean value (SD) [1, 6]: 156.3 (0) pg/mL | Glucagon, peak, mean value (SD) [1, 6]: 196.7 (49.8) pg/mL | Glucose, AUC(peak:nadir), mean value (SD) [1, 6]: 192.3 (91.9) h × mg/dL | Glucose, fasting, mean value (SD) [1, 6]: 87.5 (6.0) mg/dL | Glucose, peak, mean value (SD) [1, 6]: 218.2 (45.2) mg/dL | Insulin, fasting, mean value (SD) [1, 6]: 4.5 (2.7) μIU/mL | Glucose, nadir (primary endpoint), mean value (SD) ([1]; avexitide 30 mg twice daily SC): 57.1 (16.5) mg/dL | Insulin, peak (secondary endpoint), mean value (SD) [1, 6]: 349.5 (156.9) μIU/mL | AUC glucose concentrations higher than placebo [1, 7]: 12% | Increase of mean plasma glucose nadir compared with placebo [1, 7]: 21% | LS mean postprandial insulin peak lower than with placebo [1, 7]: 104.53 μIU/mL | Reduction of peak insulin compared with placebo [1, 7]: 23% | Participants requiring rescue during MMTT ([1]; avexitide 30 mg twice daily): 24% | Fewer participants requiring rescue during MMTT compared with placebo ([1]; avexitide 60 mg once daily): 75% | GLP-1, AUC(0–180), mean value (SD) [1, 8]: 351.1 (127.5) h×mg/dL | Glucagon, AUC(0–180), mean value (SD) [1, 8]: 484.1 (96.7) h × mg/dL | Glucose, AUC(0–180), mean value (SD) [1, 8]: 338.1 (80.7) h × mg/dL | GLP-1, fasting, mean value (SD) [1, 8]: 12.7 (4.6) pg/mL | GLP-1, peak, mean value (SD) [1, 8]: 397.1 (150.2) pg/mL | Glucagon, fasting, mean value (SD) [1, 8]: 156.8 (2.2) pg/mL | Glucagon, peak, mean value (SD) [1, 8]: 182.9 (35.9) pg/mL | Glucose, AUC(peak:nadir), mean value (SD) [1, 8]: 204.6 (86.3) h × mg/dL | Glucose, fasting, mean value (SD) [1, 8]: 84.6 (4.2) mg/dL | Glucose, peak, mean value (SD) [1, 8]: 224.5 (47.3) mg/dL | Insulin, fasting, mean value (SD) [1, 8]: 4.1 (2.6) μIU/mL | Glucose, nadir (primary endpoint), mean value (SD) ([1]; avexitide 60 mg once daily SC): 59.2 (16.1) mg/dL | Insulin, peak (secondary endpoint), mean value (SD) [1, 8]: 357.2 (190.9) μIU/mL | AUC glucose concentrations higher than placebo [1, 9]: 18% | Increase of mean plasma glucose nadir compared with placebo [1, 9]: 26% | LS mean postprandial insulin peak lower than with placebo [1, 9]: 96.29 μIU/mL | Reduction of peak insulin compared with placebo [1, 9]: 21% | Participants requiring rescue during MMTT ([1]; avexitide 60 mg once daily): 12% | Postprandial concentrations of GLP-1 and glucagon relative to placebo ([1]; both avexitide treatment regimens, MMTT): significantly higher | Influence on fasting insulin, GLP-1, or glucagon ([1]; both dosing regimens, MMTT): no influence | Reduction of rate of SMBG <54 mg/dL (Level 2 hypoglycemia) compared with placebo ([2]; avexitide 30 mg twice daily): 40% | Reduction of rate of SMBG <70 mg/dL (Level 1 hypoglycemia) compared with placebo ([2]; avexitide 30 mg twice daily): 30% | Reduction of rate of severe hypoglycemia (Level 3) events ([2]; avexitide 30 mg twice daily): 23% | Rate of Level 2 hypoglycemia, mean value (SD) ([2]; avexitide 30 mg twice daily SC): 1.21 (1.65) | Rate of Level 1 hypoglycemia, mean value (SD) ([2]; avexitide 30 mg twice daily SC): 2.81 (2.13) | Reduction of rate of SMBG <54 mg/dL (Level 2 hypoglycemia) compared with placebo ([2]; avexitide 60 mg once daily): 60% | Reduction of rate of SMBG <70 mg/dL (Level 1 hypoglycemia) compared with placebo ([2]; avexitide 60 mg once daily): 61% | Reduction of rate of severe hypoglycemia (Level 3) events ([2]; avexitide 60 mg once daily): 56% | Rate of Level 2 hypoglycemia, mean value (SD) ([2]; avexitide 60 mg once daily SC): 0.81 (0.88) | Rate of Level 1 hypoglycemia, mean value (SD) ([2]; avexitide 60 mg once daily SC): 1.56 (1.27) | No. events <54 mg/dL 8 AM-12 AM, mean value (SD) ([3]; avexitide 30 mg twice daily SC): 2.82 (3.00) | No. events <54 mg/dL 12 AM-8 AM, mean value (SD) ([3]; avexitide 30 mg twice daily SC): 2.34 (3.03) | % Time <54 mg/dL 8 AM-12 AM, mean value (SD) ([3]; avexitide 30 mg twice daily SC): 0.99 (1.12) % | % Time >250 mg/dL 24 hours, mean value (SD) ([3]; avexitide 30 mg twice daily SC): 0.99 (1.34) % | Reduction of mean percent time with glucose <54 mg/dL ([3]; avexitide 30 mg twice daily, blinded CGM): 50% | No. events <54 mg/dL 8 AM-12 AM, mean value (SD) ([3]; avexitide 60 mg once daily SC): 3.46 (2.48) | No. events <54 mg/dL 12 AM-8 AM, mean value (SD) ([3]; avexitide 60 mg once daily SC): 3.56 (4.18) | % Time <54 mg/dL 8 AM-12 AM, mean value (SD) ([3]; avexitide 60 mg once daily SC): 1.49 (1.70) % | % Time >250 mg/dL 24 hours, mean value (SD) ([3]; avexitide 60 mg once daily SC): 0.85 (0.98) % | Reduction of mean percent time with glucose <54 mg/dL ([3]; avexitide 60 mg once daily, blinded CGM): 24% | Percent time with glucose >250 mg/dL ([3]; blinded CGM, across treatment groups): less than 1% | Serious adverse event (presyncope), reported as unrelated to study drug and self-limited ([5]; avexitide 60 mg once daily): 1 | Changes in vital signs, body weight, hematology or chemistry ([5]; both dosing regimens): No clinically significant changes | Patient withdrawals ([5]; both dosing regimens): no patient withdrawals | Treatment-related serious adverse events ([5]; both dosing regimens): no treatment-related serious adverse events | Tolerability ([5]; both dosing regimens, 28 days): well tolerated
